The values that follow come from ChEMBL document CHEMBL4316593 (Eur J Med Chem, 2019).

Activity calls are given as the source filed them. The calls are words filed in the database; no cut-off is given here.

In the assay the test system is U-87 MG. Nature of the assay: Cytotoxicity against human U87 cells assessed as reduction in cell proliferation at 100 uM measured after 48 hrs by trypan blue dye-based cell counting analysis. The format is functional. To be noted: U-87MG ATCC. Put shortly: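 Trypan blue viability assay. U87 (MEM, 10% FBS) or LN229 (DMEM, 5% FBS) cells were treated for 48hrs. Screening used 100 μM; the dose-response used 100, 75, 50, 25 and 10 μM. Cells were pelleted at 1200 rpm and live/dead cells counted by automated counter. Mortality % was taken relative to the DMSO control, and IC₅₀ derived from the dose-response curve. Cisplatin served as positive control.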

As for `CC(=O)/C(=N\Nc1ccc([N+](=O)[O-])cc1O)C(=O)c1ccccc1`, the result was Active.

With `CC(=O)/C(=N\Nc1cc(S(=O)(=O)O)cc(S(=O)(=O)O)c1O)C(=O)c1ccccc1`, the result was inactive.
